# Results published in PMC6811854 (ACS Omega, 2019).
# Legend:
# [1] = system: Neuro2A cells; experiment: Neurite outgrowth assay; format: cell-based, mouse; conditions: for optimum neuritogenic concentration: average neurite length; for neurite outgrowth promotion compared to no inhibitor (vehicle): differentiated Neuro2A cells, 48 h post-treatment, 10, 1, 0.1, 0.01 μM
# [2] = system: Neuro2A cells; experiment: Immunoblot of acetylated H3, H4 and tubulin in Neuro2A cells; format: cell-based, mouse; conditions: 1 μM, compared to vehicle
# Method in brief: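 Neuro2A cells were exposed to compound or vehicle and harvested in Laemmli buffer; protein was assayed by amido black. Equal protein went on 12% SDS-PAGE, then PVDF transfer. Primaries ran overnight at 4 °C and secondaries 2 h at room temperature, with chemiluminescent detection. Acetylated H3, H4 and tubulin were quantified and compared with vehicle by Student's t-test.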
# [3] = system: Zebrafish; experiment: Social interaction test in chronic unpredictable stress; format: in vivo, Zebrafish (Danio rerio); conditions: intraperitoneal
# Method in brief: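 Adult zebrafish were held at 28 ± 2 °C on a 14/10 h light/dark cycle. They then had 7 days of chronic unpredictable stress, two varied stressors daily (restraint, 33/23 °C, isolation, crowding, predator, chasing, alarm pheromone, etc.). Test compound was given at 10, 25 or 50 mg/kg, with fluoxetine 15 mg/kg as reference. Each fish then spent 120 s with an unfamiliar pink zebrafish target. Video was scored manually for latency, interaction time and freezing; n = 15.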
# [4] = system: HDAC8 (class I), HDAC4 (class IIa), HDAC6 (class IIb); experiment: HDACi selectivity assay; format: biochemical, Human; conditions: enzymes immunoprecipitated from HeLA cells; 10, 1, 0.1, 0.01, 0.001 μM
# [5] = system: Neuro2A cells; experiment: Cell viability assay; format: cell-based, mouse; conditions: 10 μM, 72 h, MTT assay
# Method in brief: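 Neuro2A cells were kept in DMEM/10% FBS with supplements at 37 °C, 5% CO2, and seeded at 10 000 cells/cm2. After 24 h they were differentiated in 1% FBS and exposed to compounds (10, 1.0, 0.1 μM) for 72 h. MTT was added for 2 h at 37 °C, formazan was dissolved in DMSO and absorbance read at 562 nm. Viability is given relative to vehicle.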
# [6] = BBB crossing: TLC detection in Zebrafish brain extract; format: in vivo; conditions: 25 mg/kg, intraperitoneal injection
# Method in brief: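 Adult zebrafish were dosed with 25 mg/kg test compound or DMSO vehicle. Fish were anaesthetised on ice, and the whole brain was removed and freeze-dried in liquid nitrogen. Brains were ground in HPLC-grade ethyl acetate, sonicated, centrifuged (10 000 rpm, 20 min) and left 20 min to separate the extract. Compound in the extract was detected by TLC.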
# [7] = compound 5 at 50 mg dose, vs vehicle-treated group
SMILES,neurite growth activity and viability above the optimum neuritogenic concentration ([1]; Neuro2A cells),optimum neuritogenic concentration ([1]; Neuro2A cells) [µM],neurite outgrowth promotion compared to no inhibitor (vehicle) [1],other results
"O=C(CCCCCc1ccc2c(c1)c1ccccc1n2Cc1ccccc1)NO [Compound 4, 6-(9-Benzyl-9H-carbazol-3-yl)-N-hydroxyhexanamide]",reduced neurite growth activity and viability,0.1,significantly more neurite outgrowth promotion,
"O=C(CCCCCCCc1ccc2[nH]c3ccccc3c2c1)NO [Compound 5, 8-(9H-Carbazol-3-yl)-N-hydroxyoctanamide]",reduced neurite growth activity and viability,1,significantly more neurite outgrowth promotion,"acetylated H3 [2]: significant increase; acetylated H4 [2]: significant increase; acetylated tubulin [2]: significant increase; latency to social interaction [3, 7]: not at 50 mg dose; total time spent in interaction zone [3, 7]: not at 50 mg dose; HDAC class selectivity [4]: selectivity for class II (class IIa-HDAC4 and class IIb- HDAC6) over class I (HDAC8); neurite outgrowth compared to vorinostat and tubastatin-A ([1]; Neuro2A cells, at optimum neuritogenic concentrations): remarkably more neurite outgrowth; cell viability (cytotoxicity) [5]: does not show any observable toxicity; crossing of the blood-brain barrier (detection in brain extract by TLC) [6]: crossing the BBB"
"O=C(CCCCC(=NO)c1ccc2c(c1)c1ccccc1n2Cc1ccccc1)NO [Compound 6, 6-(9-Benzyl-9H-carbazol-3-yl)-N-hydroxy-6-(hydroxyimino)hexanamide]",reduced neurite growth activity and viability,0.01,significantly more neurite outgrowth promotion,
"O=C(CCCCCCC(=NO)c1ccc2c(c1)c1ccccc1n2Cc1ccccc1)NO [Compound 7, 8-(9-Benzyl-9H-carbazol-3-yl)-N-hydroxy-8-(hydroxyimino)octanamide]",reduced neurite growth activity and viability,0.1,significantly more neurite outgrowth promotion,
"O=C(CCCCc1ccc2c(c1)c1ccccc1n2CC(=O)NO)NO [Compound 8, N-hydroxy-5-(9-(2-(hydroxyamino)-2-oxoethyl)-9H-carbazol-3-yl)pentanamide]",reduced neurite growth activity and viability,0.1,significantly more neurite outgrowth promotion,
"O=C(CCCC(=NO)n1c2ccccc2c2ccccc21)NO [Compound 10, 5-(9H-Carbazol-9-yl)-N-hydroxy-5-(hydroxyimino)pentanamide]",reduced neurite growth activity and viability,0.1,significantly more neurite outgrowth promotion,
"O=C(CCCCC(=NO)n1c2ccccc2c2ccccc21)NO [Compound 11, 6-(9H-Carbazol-9-yl)-N-hydroxy-6-(hydroxyimino)hexanamide]",reduced neurite growth activity and viability,0.1,significantly more neurite outgrowth promotion,
"CNCCC(Oc1ccc(C(F)(F)F)cc1)c1ccccc1 (stereo not drawn) [fluoxetine, reference compound]",,,,"freezing duration (social interaction test) ([3]; compound 5 (10, 25, 50 mg/kg tested), fluoxetine 15 mg/kg): trend of decreased freezing duration"
"CN1CCc2c(c3ccccc3n2Cc2ccc(C(=O)NO)cc2)C1 [tubastatin-A, reference compound]",reduced neurite growth activity and viability,10,significantly more neurite outgrowth promotion,
"O=C(CCCCCCC(=O)Nc1ccccc1)NO [vorinostat, suberoylanilide hydroxamic acid, reference compound]",reduced neurite growth activity and viability,1,,
